In ChEMBL document CHEMBL2331324, “Synthesis and biological evaluation of guanidino analogues of roscovitine” (Eur J Med Chem, 2013):

Columns and labels:
[1] = molecular target: Tyrosine-protein kinase Yes (Homo sapiens) (UniProt P07947); experiment: Inhibition of recombinant YES1 (unknown origin) assessed as residual activity using [gamma-33P]ATP as substrate at 1 uM
Summary of the method: (§1)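 Kinase panel screen with each compound at 1 µM, in duplicate. Reactions were started with [γ-33P]ATP (800 cpm/pmol) at 5, 20 or 50 µM, chosen per enzyme to be at or below its ATP Km. Reactions were stopped with phosphoric acid and spotted onto P81 filters. Results are given as residual kinase activity.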

[2] = molecular target: Dual specificity tyrosine-phosphorylation-regulated kinase 2 (Homo sapiens) (UniProt Q92630); experiment: Inhibition of recombinant DYRK2 (unknown origin) assessed as residual activity using [gamma-33P]ATP as substrate at 1 uM
Summary of the method: (§2)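 Recombinant kinase panel screened at 1 µM in duplicate. Reactions started with [γ-33P]ATP (800 cpm/pmol) at 5, 20 or 50 µM, chosen to sit at or below each enzyme's ATP Km. Stopped with phosphoric acid and spotted onto P81 filters. Result given as residual kinase activity.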

[3] = molecular target: Tyrosine-protein kinase CSK (Homo sapiens) (UniProt P41240); experiment: Inhibition of recombinant CSK (unknown origin) assessed as residual activity using [gamma-33P]ATP as substrate at 1 uM; summary of the method: as §2
Sequence of Tyrosine-protein kinase CSK (Homo sapiens) (P41240 2-450 limits assumed): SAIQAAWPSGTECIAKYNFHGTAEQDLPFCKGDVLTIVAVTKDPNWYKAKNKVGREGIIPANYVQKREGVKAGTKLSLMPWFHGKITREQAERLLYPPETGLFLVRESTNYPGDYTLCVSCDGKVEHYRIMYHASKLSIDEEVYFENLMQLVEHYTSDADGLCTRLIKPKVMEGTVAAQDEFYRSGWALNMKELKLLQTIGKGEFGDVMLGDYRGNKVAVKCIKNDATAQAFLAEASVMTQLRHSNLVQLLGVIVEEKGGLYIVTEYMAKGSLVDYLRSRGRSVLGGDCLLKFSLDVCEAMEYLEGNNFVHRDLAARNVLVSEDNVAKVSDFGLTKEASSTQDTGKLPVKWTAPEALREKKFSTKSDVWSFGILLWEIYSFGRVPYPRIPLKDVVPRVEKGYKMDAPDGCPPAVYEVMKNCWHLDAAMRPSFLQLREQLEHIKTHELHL

[4] = molecular target: NUAK family SNF1-like kinase 1 (Homo sapiens) (UniProt O60285); experiment: Inhibition of recombinant NUAK1 (unknown origin) assessed as residual activity using [gamma-33P]ATP as substrate at 1 uM
Summary of the method: (§3)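 Selectivity panel run under previously published conditions. Screened at 1 μM in duplicate. Reactions started with [γ-33P]ATP (800 cpm/pmol) at 5, 20 or 50 μM, chosen to be at or below each enzyme's ATP Km. Stopped with phosphoric acid, spotted onto P81 filters. Result expressed as residual kinase activity.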

[5] = molecular target: Serine/threonine-protein kinase MARK2 (Homo sapiens) (UniProt Q7KZI7); experiment: Inhibition of recombinant MARK2 (unknown origin) assessed as residual activity using [gamma-33P]ATP as substrate at 1 uM; summary of the method: as §3
Sequence of Serine/threonine-protein kinase MARK2 (Homo sapiens) (Q7KZI7 whole entry): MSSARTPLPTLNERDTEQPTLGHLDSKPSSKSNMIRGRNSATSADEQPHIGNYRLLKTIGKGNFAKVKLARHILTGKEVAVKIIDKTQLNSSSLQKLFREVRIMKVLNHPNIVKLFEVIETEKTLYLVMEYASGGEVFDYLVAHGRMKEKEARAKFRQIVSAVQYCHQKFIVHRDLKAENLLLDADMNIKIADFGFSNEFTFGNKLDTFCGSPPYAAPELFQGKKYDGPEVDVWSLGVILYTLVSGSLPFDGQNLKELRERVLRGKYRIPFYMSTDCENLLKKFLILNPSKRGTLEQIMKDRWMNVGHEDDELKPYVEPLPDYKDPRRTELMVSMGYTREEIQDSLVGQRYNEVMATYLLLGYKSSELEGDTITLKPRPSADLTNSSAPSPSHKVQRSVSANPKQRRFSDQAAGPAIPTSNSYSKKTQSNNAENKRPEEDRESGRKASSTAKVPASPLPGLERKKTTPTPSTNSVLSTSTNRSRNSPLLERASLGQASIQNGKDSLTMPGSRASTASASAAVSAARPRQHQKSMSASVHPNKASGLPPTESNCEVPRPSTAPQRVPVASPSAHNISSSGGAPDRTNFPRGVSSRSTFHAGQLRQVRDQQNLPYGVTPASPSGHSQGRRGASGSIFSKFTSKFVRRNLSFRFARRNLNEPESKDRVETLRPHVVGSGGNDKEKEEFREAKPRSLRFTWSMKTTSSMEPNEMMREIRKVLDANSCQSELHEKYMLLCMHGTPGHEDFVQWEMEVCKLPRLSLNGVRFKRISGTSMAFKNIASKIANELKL

[6] = molecular target: Ephrin type-B receptor 2 (Homo sapiens) (UniProt P29323); experiment: Inhibition of recombinant EPH-B2 (unknown origin) assessed as residual activity using [gamma-33P]ATP as substrate at 1 uM; summary of the method: as §2
[7] = molecular target: Eukaryotic elongation factor 2 kinase (Homo sapiens) (UniProt O00418); experiment: Inhibition of recombinant EF2K (unknown origin) assessed as residual activity using [gamma-33P]ATP as substrate at 1 uM; summary of the method: as §2
[8] = molecular target: Homeodomain-interacting protein kinase 2 (Homo sapiens) (UniProt Q9H2X6); experiment: Inhibition of recombinant HIPK2 (unknown origin) assessed as residual activity using [gamma-33P]ATP as substrate at 1 uM; summary of the method: as §2
[9] = molecular target: Serine/threonine-protein kinase D1 (Homo sapiens) (UniProt Q15139); experiment: Inhibition of recombinant PKD1 (unknown origin) assessed as residual activity using [gamma-33P]ATP as substrate at 1 uM; summary of the method: as §3
[10] = molecular target: Serine/threonine-protein kinase tousled-like 1 (Homo sapiens) (UniProt Q9UKI8); experiment: Inhibition of recombinant TLK1 (unknown origin) assessed as residual activity using [gamma-33P]ATP as substrate at 1 uM; summary of the method: as §1
[11] = molecular target: Mitogen-activated protein kinase 3 (Homo sapiens) (UniProt P27361); experiment: Inhibition of recombinant ERK1 (unknown origin) assessed as residual activity using [gamma-33P]ATP as substrate at 1 uM; summary of the method: as §2
[12] = molecular target: Cyclin-dependent kinase 2/cyclin A (Homo sapiens) (UniProt P24941+P20248+P78396); experiment: Inhibition of recombinant CDK2/cyclin A (unknown origin) assessed as residual activity using [gamma-33P]ATP as substrate at 1 uM; assay type: protein-complex assay
Summary of the method: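 CDK2/cyclin A included in the radiometric panel at 1 µM in duplicate. Reactions started with [γ-33P]ATP (800 cpm/pmol) at 5, 20 or 50 µM, at or below the enzyme's ATP Km. Stopped with phosphoric acid, spotted onto P81 filters; result given as residual kinase activity.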

[13] = molecular target: Serine/threonine-protein kinase BRSK2 (Homo sapiens) (UniProt Q8IWQ3); experiment: Inhibition of recombinant BRSK2 (unknown origin) assessed as residual activity using [gamma-33P]ATP as substrate at 1 uM; summary of the method: as §2
Sequence of Serine/threonine-protein kinase BRSK2 (Homo sapiens) (Q8IWQ3 whole entry): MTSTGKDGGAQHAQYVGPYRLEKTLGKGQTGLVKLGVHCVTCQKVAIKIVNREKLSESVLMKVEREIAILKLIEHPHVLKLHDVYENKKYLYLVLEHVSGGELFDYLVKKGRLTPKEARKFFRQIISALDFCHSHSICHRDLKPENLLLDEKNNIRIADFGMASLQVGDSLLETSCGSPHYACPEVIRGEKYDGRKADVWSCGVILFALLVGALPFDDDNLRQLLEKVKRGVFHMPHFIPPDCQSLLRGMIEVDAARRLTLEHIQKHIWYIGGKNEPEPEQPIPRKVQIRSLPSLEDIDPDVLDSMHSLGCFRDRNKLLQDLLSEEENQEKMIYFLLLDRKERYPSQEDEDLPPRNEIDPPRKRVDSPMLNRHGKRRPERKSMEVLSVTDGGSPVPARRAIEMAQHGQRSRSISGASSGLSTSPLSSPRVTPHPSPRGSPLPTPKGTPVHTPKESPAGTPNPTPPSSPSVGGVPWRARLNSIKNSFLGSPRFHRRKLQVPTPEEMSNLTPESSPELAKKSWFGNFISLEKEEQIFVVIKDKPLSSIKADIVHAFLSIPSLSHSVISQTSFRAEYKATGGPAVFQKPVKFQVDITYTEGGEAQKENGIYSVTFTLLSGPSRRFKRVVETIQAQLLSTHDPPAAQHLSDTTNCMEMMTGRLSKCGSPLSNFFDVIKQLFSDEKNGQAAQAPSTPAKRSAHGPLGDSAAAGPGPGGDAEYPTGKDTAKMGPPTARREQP

[14] = molecular target: Interleukin-1 receptor-associated kinase 4 (Homo sapiens) (UniProt Q9NWZ3); experiment: Inhibition of recombinant IRAK4 (unknown origin) assessed as residual activity using [gamma-33P]ATP as substrate at 1 uM; summary of the method: as §2
Sequence of Interleukin-1 receptor-associated kinase 4 (Homo sapiens) (Q9NWZ3 whole entry): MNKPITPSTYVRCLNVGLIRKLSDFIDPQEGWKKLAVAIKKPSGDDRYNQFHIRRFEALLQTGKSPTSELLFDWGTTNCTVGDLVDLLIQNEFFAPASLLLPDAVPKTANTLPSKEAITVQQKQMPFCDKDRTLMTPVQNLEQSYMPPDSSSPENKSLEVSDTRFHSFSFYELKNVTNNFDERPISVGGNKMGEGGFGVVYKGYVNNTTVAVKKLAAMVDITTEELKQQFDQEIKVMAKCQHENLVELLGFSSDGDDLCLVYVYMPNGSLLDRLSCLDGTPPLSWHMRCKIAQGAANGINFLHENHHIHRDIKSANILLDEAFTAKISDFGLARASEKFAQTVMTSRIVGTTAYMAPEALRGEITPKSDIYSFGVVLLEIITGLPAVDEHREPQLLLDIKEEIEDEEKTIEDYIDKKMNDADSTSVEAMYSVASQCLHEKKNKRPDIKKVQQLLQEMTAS

[15] = molecular target: Mitogen-activated protein kinase 1 (Homo sapiens) (UniProt P28482); experiment: Inhibition of recombinant ERK2 (unknown origin) assessed as residual activity using [gamma-33P]ATP as substrate at 1 uM; summary of the method: as §2
[16] = molecular target: Proto-oncogene tyrosine-protein kinase Src (Homo sapiens) (UniProt P12931); experiment: Inhibition of recombinant SRC (unknown origin) assessed as residual activity using [gamma-33P]ATP as substrate at 1 uM; summary of the method: as §1
[17] = molecular target: Inhibitor of nuclear factor kappa-B kinase subunit epsilon (Homo sapiens) (UniProt Q14164); experiment: Inhibition of recombinant IKKepsilon (unknown origin) assessed as residual activity using [gamma-33P]ATP as substrate at 1 uM; summary of the method: as §2
[18] = molecular target: Mitogen-activated protein kinase 10 (Homo sapiens) (UniProt P53779); experiment: Inhibition of recombinant JNK3 (unknown origin) assessed as residual activity using [gamma-33P]ATP as substrate at 1 uM; summary of the method: as §3
[19] = molecular target: MAP kinase-interacting serine/threonine-protein kinase 1 (Homo sapiens) (UniProt Q9BUB5); experiment: Inhibition of recombinant MNK1 (unknown origin) assessed as residual activity using [gamma-33P]ATP as substrate at 1 uM; summary of the method: as §3
Sequence of MAP kinase-interacting serine/threonine-protein kinase 1 (Homo sapiens) (Q9BUB5 whole entry, looked up): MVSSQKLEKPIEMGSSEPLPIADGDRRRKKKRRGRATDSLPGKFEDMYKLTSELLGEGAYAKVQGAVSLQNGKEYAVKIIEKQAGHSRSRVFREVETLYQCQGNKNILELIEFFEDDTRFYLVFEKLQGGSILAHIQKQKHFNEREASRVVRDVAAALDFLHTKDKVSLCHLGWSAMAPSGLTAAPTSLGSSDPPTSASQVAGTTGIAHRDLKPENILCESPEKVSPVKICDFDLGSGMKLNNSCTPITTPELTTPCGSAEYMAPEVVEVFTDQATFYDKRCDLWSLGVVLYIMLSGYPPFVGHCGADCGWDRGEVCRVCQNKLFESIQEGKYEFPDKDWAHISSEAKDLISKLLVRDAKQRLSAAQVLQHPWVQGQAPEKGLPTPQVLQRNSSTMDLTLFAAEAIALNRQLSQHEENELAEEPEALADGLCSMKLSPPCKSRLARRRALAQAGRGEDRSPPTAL

Homo sapiens = species: Homo sapiens; experiment: Inhibition of recombinant PKA (unknown origin) assessed as residual activity using [gamma-33P]ATP as substrate at 1 uM; summary of the method: as §3
[20] = molecular target: Fibroblast growth factor receptor 1 (Homo sapiens) (UniProt P11362); experiment: Inhibition of recombinant FGF-R1 (unknown origin) assessed as residual activity using [gamma-33P]ATP as substrate at 1 uM; summary of the method: as §2
[21] = molecular target: MAP kinase-interacting serine/threonine-protein kinase 2 (Homo sapiens) (UniProt Q9HBH9); experiment: Inhibition of recombinant MNK2 (unknown origin) assessed as residual activity using [gamma-33P]ATP as substrate at 1 uM; summary of the method: as §3
[22] = molecular target: Dual specificity mitogen-activated protein kinase kinase 6 (Homo sapiens) (UniProt P52564); experiment: Inhibition of recombinant MKK6 (unknown origin) assessed as residual activity using [gamma-33P]ATP as substrate at 1 uM; summary of the method: as §3
Sequence of Dual specificity mitogen-activated protein kinase kinase 6 (Homo sapiens) (P52564 whole entry): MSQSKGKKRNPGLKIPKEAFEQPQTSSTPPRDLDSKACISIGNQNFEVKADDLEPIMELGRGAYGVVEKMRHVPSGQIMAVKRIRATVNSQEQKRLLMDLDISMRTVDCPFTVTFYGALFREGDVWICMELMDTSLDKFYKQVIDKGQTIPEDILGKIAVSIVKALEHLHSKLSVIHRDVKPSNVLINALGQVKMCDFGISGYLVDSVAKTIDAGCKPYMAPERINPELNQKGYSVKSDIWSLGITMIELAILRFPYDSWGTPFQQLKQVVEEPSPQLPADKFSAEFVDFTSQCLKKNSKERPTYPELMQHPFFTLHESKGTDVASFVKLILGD

[23] = molecular target: Serine/threonine-protein kinase Sgk1 (Homo sapiens) (UniProt O00141); experiment: Inhibition of recombinant SGK1 (unknown origin) assessed as residual activity using [gamma-33P]ATP as substrate at 1 uM; summary of the method: as §1
[24] = molecular target: Homeodomain-interacting protein kinase 3 (Homo sapiens) (UniProt Q9H422); experiment: Inhibition of recombinant HIPK3 (unknown origin) assessed as residual activity using [gamma-33P]ATP as substrate at 1 uM; summary of the method: as §2
Sequence of Homeodomain-interacting protein kinase 3 (Homo sapiens) (Q9H422 whole entry, looked up): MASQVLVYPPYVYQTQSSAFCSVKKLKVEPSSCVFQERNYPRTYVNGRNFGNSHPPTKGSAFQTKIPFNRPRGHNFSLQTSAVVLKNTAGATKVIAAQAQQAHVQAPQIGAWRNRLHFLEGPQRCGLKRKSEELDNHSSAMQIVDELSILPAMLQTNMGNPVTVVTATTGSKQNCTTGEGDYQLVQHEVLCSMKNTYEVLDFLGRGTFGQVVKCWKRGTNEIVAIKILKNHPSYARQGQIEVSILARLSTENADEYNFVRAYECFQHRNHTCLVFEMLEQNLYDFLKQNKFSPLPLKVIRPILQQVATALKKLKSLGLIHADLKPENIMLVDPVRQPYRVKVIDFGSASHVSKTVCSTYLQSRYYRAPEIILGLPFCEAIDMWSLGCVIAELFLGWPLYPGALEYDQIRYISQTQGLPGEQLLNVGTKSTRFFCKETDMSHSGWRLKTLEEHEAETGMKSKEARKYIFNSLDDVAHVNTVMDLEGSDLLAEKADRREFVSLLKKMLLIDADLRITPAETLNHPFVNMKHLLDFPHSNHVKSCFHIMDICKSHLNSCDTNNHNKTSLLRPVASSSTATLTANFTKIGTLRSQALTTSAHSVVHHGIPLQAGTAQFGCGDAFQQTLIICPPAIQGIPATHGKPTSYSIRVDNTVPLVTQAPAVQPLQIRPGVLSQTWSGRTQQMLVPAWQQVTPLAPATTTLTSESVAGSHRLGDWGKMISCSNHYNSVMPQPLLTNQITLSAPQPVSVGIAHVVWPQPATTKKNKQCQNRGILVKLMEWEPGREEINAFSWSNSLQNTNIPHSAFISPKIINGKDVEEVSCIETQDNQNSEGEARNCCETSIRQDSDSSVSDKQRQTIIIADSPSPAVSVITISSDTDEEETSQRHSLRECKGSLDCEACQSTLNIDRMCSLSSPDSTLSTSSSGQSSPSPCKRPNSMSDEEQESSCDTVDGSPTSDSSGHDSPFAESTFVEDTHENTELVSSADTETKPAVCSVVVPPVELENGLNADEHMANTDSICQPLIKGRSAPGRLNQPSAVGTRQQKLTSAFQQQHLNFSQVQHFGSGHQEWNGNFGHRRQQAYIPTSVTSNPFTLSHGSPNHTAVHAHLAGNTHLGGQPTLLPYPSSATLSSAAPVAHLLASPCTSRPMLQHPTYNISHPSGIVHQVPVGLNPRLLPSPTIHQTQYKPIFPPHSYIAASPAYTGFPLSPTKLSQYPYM

[25] = molecular target: Mitogen-activated protein kinase kinase kinase 1 (Homo sapiens) (UniProt Q13233); experiment: Inhibition of recombinant MEKK1 (unknown origin) assessed as residual activity using [gamma-33P]ATP as substrate at 1 uM; summary of the method: as §3

Sequence of Tyrosine-protein kinase Yes (Homo sapiens) (P07947 2-543 limits assumed): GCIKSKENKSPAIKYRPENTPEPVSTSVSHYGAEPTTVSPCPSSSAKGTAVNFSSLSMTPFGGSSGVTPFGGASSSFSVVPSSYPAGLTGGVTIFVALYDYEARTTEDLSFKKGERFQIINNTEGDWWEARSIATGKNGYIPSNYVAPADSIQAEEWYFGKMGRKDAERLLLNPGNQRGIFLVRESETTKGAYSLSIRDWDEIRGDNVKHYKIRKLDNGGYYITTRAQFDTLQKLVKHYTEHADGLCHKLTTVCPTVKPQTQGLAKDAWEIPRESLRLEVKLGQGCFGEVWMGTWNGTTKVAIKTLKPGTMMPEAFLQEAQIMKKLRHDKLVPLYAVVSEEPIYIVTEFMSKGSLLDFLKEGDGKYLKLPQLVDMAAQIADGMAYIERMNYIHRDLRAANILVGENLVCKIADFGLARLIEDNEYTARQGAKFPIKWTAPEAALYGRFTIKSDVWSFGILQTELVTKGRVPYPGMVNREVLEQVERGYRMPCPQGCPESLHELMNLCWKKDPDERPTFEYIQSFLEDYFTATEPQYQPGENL

| Activity [1] [%] | Activity [2] [%] | Activity [3] [%] | Activity [4] [%] | Activity [5] [%] | Activity [6] [%] | Activity [7] [%] | Activity [8] [%] | Activity [9] [%] | Activity [10] [%] | Activity [11] [%] | Activity [12] [%] | Activity [13] [%] | Activity [14] [%] | Activity [15] [%] | Activity [16] [%] | Activity [17] [%] | Activity [18] [%] | Activity [19] [%] | Activity (Homo sapiens) [%] | Compound | also measured |
| --- | --- | --- | --- | --- | --- | --- | --- | --- | --- | --- | --- | --- | --- | --- | --- | --- | --- | --- | --- | --- | --- |
| 13 | 27 | 58 | 8 | 45 | 2 | 94 | 8 | 17 | 9 | 50 | 5 | 77 | 21 | 32 | 22 | 66 | 96 | 173 | 90 | CC[C@H](CO)Nc1nc(NC(=N)N)c2ncn(C(C)C)c2n1 | Activity [20]: 4%; Activity [21]: 119%; Activity [22]: 72%; Activity [23]: 60%; Activity [24]: 38%; Activity [25]: 91% |
| 11 | 16 | 59 | 7 | 62 | 2 | 94 | 6 | 18 | 9 | 28 | 7 | 67 | 11 | 15 | 6 | 52 | 80 | 178 | 83 | CC[C@@H](CO)Nc1nc(NC(=N)N)c2ncn(C(C)C)c2n1 | Activity [20]: 5%; Activity [21]: 122%; Activity [22]: 88%; Activity [23]: 51%; Activity [24]: 24%; Activity [25]: 96% |
